Data on eight molecules can be found in publication PMC8594913 (Nature cancer, 2021).

The subject of data set [1] is AML cells (MV4–11, GDM-1, SKM-1). Put plainly: Western blotting. Type of data set: cell-based, human. Summed up:
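Cells plated in 15-cm dishes 24 h before treatment with 0.1% DMSO or compound (6-point, fivefold serial dilution); GDM-1 cells were treated 2 d at 3.2–10,000 nM. Blots probed with IRDye secondary antibodies and imaged on a LI-COR Odyssey. Total H2AX (and vinculin for GDM-1) served as loading controls.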
(In general: Immunoblotting shows a protein as a band on a membrane.)

Data set [2] deals with 51 hematologic cancer cell lines. The data set can be described thus: 6-d proliferation, panel of 51 hematologic cancer cell lines. Type of data set: cell-based, human. The gist of the method: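 6-d proliferation run by Horizon Discovery on its 2D OncoSignature panel. Compound given as a 10-point, threefold serial dilution, in triplicate. Growth-death index (GDI) runs from −100 (complete cell death) to 100 (no inhibition). Growth IC50 (gIC50) and GDI are reported per line.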

Another data set has as its system SKM-1 xenograft. The data set can be described thus: Subcutaneous SKM-1 xenograft. Type of data set: in vivo, mouse.
In data set [3] the test system is MV4–11 cells. The data set can be described thus: Cell growth–death assay, MV4–11. Type of data set: cell-based, human.
A short description of data set [4]: Peripheral blood cell counts, SKM-1 study. The data set is classed as in vivo, mouse. Summed up: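 SKM-1 xenograft mice. Compound given s.c. twice daily in 10% captisol (pH 4.5–5); reference agent i.p. three times weekly; both at 10 ml kg⁻¹. Blood counts taken at end of dosing (day 28) and after 27 d recovery (day 55), n = 5 per group. One-way ANOVA with Dunnett's test, adjusted P; log₁₀-transformed where variances were unequal.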

The test system of data set [5] is MV4–11 cells. Put plainly: Global DNA methylation. The note with it: MV4–11, day 4. Type of data set: cell-based, human. Summed up: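 MV4–11 cells plated in 10-cm dishes 24 h before treatment with 0.1% DMSO or compound (8-point, threefold serial dilution). Global 5-methylcytosine was measured, and treated values were normalized to vehicle control.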
Data set [6] concerns MV4–11 human systemic AML model. The data set can be described thus: Disseminated MV4–11 AML model, survival. Conditions: 30 d of dosing. Type of data set: in vivo, mouse.
The next data set has as its system MV4–11 xenograft. The data set can be described thus: Subcutaneous MV4–11 xenograft. The data set is classed as in vivo, mouse.
Data set [7] has as its system hemi-methylated hairpin oligonucleotide. Put plainly: DNA binding assay. Summed up:
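Differential scanning fluorimetry on hemi-methylated hairpin oligonucleotide (200 nM) with 100 μM compound or DMSO. Ramp 25–95 °C at 1 °C min⁻¹, fluorescence read after each step. n = 2 biologically independent experiments, two technical replicates each.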

The test system of another data set is Gla1. The data set can be described thus: Gla1 counter screen. The data set is classed as biochemical. Conditions: read-out: Gla1 IC50; n = 40. (In general: The purpose of a counterscreen is to sort out artefacts and off-target activity.)
Data set [8] addresses T1, DNMT1 (Homo sapiens, UniProt P26358). The data set can be described thus: Reversibility by rapid dilution. The data set is classed as biochemical. Conditions: 100-fold rapid dilution. The gist of the method: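 DNMT1 preincubated 20 min with compound, then the complex was diluted 100-fold by adding substrates. Activity recovery was followed over 70 min by quenching at time points after dilution. Data were fit to a fixed steady-state velocity equation.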

A short description of data set [9]: Compound stability in media without or with cells. Type of data set: physicochemical. The note with it: 1,000 nM, media without or with MV4–11 cells, 37 °C. The gist of the method: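 MV4–11 cells, or media alone, plated 24 h before adding compound (100 or 1000 nM) and incubated at 37 °C. Remaining compound was quantified by LC-MS/MS.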
The next data set deals with Murine DNMT1 (731–1602) (Mus musculus, UniProt P13864). Put plainly: Investigation of covalent adduct. Type of data set: binding. The note with it: 25 μM, 20 h, hemi-methylated DNA. The gist of the method:
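Murine DNMT1 (731–1602, 5.6 μM) incubated 20 h with 14-mer hemi-methylated DNA duplex (25 μM), with or without compound (25 μM). Buffer: 20 mM Tris pH 7.5, 50 mM NaCl, 5 mM DTT, 20% glycerol, 2.5% DMSO. Aliquots diluted fivefold in 0.05% TFA/0.1% formic acid; 20 pmol protein analysed by intact-mass TOF LC–MS for adducts.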

For another data set, the system named is SKM-1 tumors. The data set can be described thus: Pharmacodynamics in SKM-1 tumors. The note with it: SKM-1, 45 mg kg^−1, 8 d of dosing. Type of data set: in vivo, mouse. Summed up:
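SKM-1 subcutaneous xenografts in NOD-scid mice, 3 per group (24 total). Compound given s.c. twice daily in 10% captisol (pH 4.5–5) at 10 ml kg⁻¹. Tumors and blood collected 6 h after the last dose on day 8.5. Tumors assayed for global 5-methylcytosine; blood drug levels by HPLC–MS/MS after acetonitrile precipitation.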

Another data set deals with H1507Y mutant DNMT1. The data set can be described thus: Radioactive SPA, H1507Y DNMT1. Type of data set: biochemical, human.
Another data set can be described thus: Mouse pharmacokinetics. The data set is classed as in vivo. Conditions: mice. Summed up:
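Naive mice, 3 per group, each given a single dose: 2 mg kg⁻¹ i.v. (male CD-1), 2 mg kg⁻¹ s.c. (male C57/BL6) or 30 mg kg⁻¹ s.c. (female Nu/Nu). Composite blood samples were taken over 24 h and measured by HPLC–MS/MS. Parameters came from noncompartmental analysis of mean blood concentration–time profiles; AUC by linear trapezoidal rule.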

The conditions of data set [10]: mouse, in vivo, sc.
For a further data set, the target named is kinases (n = 369). Put plainly: Kinase selectivity panel. The data set is classed as biochemical. Conditions: read-out: IC50 values, kinase panel, panel tested at 10 μM. Summed up:
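Kinase panel run at Reaction Biology with HotSpot technology, compound at a single concentration of 10 μM. PIM1, PKD2/PRKD2 and DYRK2 were run in IC50 format (10-point, threefold serial dilution).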

Data set [11] has as its target other methyltransferases (n = 34). The data set can be described thus: Methyltransferase selectivity panel. The data set is classed as biochemical. The note with it: read-out: IC50 values, methyltransferase panel. The gist of the method:
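Methyltransferase panel run at Reaction Biology with HotSpot technology in IC50 format (10-point, threefold serial dilution).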

A further data set has as its target DNMT1 in HepG2 cells (Homo sapiens, UniProt P26358). The data set can be described thus: Cellular thermal shift assay. Type of data set: cell-based. The note with it: HepG2, 90 min.
Data set [12] has as its target T1, DNMT1. The data set can be described thus: Radioactive SPA, DNMT1, 40-mer hemi-methylated DNA. The data set is classed as biochemical. Conditions: read-out: DNMT1 IC50.
The subject of data set [13] is bacterial M.SssI CpG DNMT. Conditions: cited from earlier work.
The subject of another data set is DNMT3A. Conditions: cited from earlier work.
In data set [14] the test system is DNMT1. The note with it: cited from earlier work.
In another data set the target is DNMT1 (729-1600) (human, UniProt P26358 729-1600). The data set can be described thus: X-ray crystallography.
Chain of DNMT1 (729-1600) (P26358 729-1600): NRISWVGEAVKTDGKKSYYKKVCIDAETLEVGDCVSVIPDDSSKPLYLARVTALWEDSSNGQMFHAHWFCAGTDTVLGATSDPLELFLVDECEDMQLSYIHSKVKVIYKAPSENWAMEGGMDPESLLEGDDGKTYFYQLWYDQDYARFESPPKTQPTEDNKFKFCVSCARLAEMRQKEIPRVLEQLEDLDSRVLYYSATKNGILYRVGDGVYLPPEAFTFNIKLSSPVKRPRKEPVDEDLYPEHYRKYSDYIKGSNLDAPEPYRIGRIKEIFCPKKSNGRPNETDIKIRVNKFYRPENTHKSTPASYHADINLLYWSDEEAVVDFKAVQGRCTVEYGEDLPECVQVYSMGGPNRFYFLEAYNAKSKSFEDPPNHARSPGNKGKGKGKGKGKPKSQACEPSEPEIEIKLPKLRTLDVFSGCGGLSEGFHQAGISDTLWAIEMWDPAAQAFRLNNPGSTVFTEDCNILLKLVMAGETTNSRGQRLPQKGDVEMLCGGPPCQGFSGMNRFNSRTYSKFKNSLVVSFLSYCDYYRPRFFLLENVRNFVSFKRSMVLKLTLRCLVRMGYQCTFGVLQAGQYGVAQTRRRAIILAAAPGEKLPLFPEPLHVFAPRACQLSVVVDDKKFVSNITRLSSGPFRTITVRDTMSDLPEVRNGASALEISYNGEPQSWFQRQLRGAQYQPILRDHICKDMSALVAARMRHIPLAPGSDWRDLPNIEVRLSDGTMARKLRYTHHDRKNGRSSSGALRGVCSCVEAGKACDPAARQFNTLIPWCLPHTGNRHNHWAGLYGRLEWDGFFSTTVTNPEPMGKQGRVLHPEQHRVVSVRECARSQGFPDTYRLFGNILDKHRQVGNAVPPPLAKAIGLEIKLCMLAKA

T1 sequence (P26358 whole entry): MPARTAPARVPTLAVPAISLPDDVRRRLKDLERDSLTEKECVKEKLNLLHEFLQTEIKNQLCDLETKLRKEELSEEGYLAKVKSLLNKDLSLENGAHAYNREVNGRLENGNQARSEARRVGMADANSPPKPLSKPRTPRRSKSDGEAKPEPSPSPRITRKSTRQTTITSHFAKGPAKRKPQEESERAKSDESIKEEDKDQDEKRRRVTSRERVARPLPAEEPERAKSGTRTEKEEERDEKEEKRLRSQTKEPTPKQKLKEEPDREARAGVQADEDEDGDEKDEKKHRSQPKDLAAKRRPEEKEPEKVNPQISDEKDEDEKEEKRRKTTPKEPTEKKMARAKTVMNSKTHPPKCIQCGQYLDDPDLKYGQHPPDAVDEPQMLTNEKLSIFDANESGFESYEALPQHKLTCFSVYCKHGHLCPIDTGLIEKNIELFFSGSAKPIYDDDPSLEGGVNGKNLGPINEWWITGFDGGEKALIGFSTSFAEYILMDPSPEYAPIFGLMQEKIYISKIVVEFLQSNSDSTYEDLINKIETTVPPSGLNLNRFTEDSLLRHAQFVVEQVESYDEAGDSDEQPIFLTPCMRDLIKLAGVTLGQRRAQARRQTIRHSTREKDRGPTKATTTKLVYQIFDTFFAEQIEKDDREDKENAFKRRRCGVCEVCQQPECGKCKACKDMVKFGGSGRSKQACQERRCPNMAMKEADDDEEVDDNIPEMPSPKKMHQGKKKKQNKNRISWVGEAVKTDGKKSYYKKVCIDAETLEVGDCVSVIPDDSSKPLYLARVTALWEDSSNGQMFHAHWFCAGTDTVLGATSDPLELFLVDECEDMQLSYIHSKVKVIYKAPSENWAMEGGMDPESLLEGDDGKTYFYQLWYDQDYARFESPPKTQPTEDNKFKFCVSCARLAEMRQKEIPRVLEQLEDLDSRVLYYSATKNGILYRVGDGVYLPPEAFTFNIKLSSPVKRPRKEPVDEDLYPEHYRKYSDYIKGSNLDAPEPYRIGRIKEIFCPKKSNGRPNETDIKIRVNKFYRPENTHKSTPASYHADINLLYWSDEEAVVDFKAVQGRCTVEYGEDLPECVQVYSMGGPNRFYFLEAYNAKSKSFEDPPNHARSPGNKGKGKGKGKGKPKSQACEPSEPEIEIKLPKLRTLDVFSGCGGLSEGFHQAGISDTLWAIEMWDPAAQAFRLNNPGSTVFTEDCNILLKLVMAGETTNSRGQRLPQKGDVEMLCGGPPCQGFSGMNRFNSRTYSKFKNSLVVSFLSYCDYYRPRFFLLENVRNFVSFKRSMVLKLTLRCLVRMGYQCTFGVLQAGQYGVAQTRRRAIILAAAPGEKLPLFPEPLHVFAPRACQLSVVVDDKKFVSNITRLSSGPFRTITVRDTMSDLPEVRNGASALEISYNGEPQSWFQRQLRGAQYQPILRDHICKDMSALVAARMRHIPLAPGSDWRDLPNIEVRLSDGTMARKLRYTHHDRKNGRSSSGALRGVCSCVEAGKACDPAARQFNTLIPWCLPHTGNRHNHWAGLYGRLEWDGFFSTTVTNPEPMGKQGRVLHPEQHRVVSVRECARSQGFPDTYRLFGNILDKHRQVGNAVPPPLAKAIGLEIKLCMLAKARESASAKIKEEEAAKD
Chain of DNMT1 in HepG2 cells (P26358 whole entry): as above
Chain of Murine DNMT1 (731–1602) (P13864 731-1602): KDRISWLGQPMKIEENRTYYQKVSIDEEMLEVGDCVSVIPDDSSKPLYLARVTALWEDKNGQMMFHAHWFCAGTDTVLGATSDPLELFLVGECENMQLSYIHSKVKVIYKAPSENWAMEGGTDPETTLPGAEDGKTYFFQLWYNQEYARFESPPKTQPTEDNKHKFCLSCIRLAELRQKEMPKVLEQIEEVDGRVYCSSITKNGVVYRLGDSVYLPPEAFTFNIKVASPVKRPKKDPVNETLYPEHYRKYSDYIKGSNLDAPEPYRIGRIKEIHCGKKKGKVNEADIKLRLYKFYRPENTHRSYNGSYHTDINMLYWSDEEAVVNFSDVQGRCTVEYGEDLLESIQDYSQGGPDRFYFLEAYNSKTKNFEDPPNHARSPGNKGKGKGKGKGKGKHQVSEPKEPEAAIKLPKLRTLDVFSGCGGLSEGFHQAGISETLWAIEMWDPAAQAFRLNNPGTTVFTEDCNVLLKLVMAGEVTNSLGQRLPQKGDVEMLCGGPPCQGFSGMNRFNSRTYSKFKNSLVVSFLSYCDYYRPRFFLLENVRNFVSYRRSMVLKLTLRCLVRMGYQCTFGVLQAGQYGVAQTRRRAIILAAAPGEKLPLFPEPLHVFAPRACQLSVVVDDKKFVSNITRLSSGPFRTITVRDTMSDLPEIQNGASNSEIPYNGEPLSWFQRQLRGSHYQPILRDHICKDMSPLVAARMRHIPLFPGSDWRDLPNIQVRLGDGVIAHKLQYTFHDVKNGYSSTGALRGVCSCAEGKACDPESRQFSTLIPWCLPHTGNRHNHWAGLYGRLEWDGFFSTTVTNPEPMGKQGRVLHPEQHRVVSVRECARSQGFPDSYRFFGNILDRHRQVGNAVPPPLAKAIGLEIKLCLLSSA

Consider `Nc1ncn([C@H]2C[C@H](O)[C@@H](CO)O2)c(=O)n1` [DAC, decitabine, reference compound], for which the “lowest dose with accumulation of γH2AX (DNA damage)” value in data set [1] amounted to 16 nM. Further, the “cell lines with negative growth–death index (GDI)” value in data set [2] (day 6) is 80%. The “tumor growth inhibition relative to vehicle” value was determined as 18% in the data set on SKM-1 xenograft (SKM-1, intraperitoneal three times weekly, not statistically significant) and 57% in the data set on MV4–11 xenograft (MV4–11, intraperitoneal three times weekly, not statistically significant). The “onset of cell death (negative GDI)” value in the data set on MV4–11 cells [3] (MV4–11) was determined as 2 days. The “neutrophils, red blood cells, platelets” value in [4] (day 28, DAC intraperitoneal three times weekly) is recorded as “statistically significant decreases”. Further, the “concentration above which DNA hypomethylation and gene activation diminish” value with MV4–11 cells [5] is “above 350 nM”. Besides, the “survival benefit over vehicle” value in data set [6] was 13 days.
The term IC50 denotes the concentration that inhibits the measured activity by half. For `CCc1c(C#N)c(SC(C(N)=O)c2ccccc2)nc(N(C)C)c1C#N` (stereo not drawn) [GSK3484862], the “nonspecific DNA binding” value in data set [7] (100 μM compound) is “did not bind DNA nonspecifically”. The “Tm of hemi-methylated hairpin oligonucleotide” value in data set [7] (with DMSO or 100 μM compound) worked out at 77.5 °C. Besides, the half-inhibitory concentration (IC50) in the data set with Gla1 was greater than 50000 nM. In addition, at DNMT1 [8], the “reversibility of DNMT1 inhibition” value is listed as “rapidly reversible inhibition”. Moreover, in data set [9], the chemical stability entry is given as “chemically stable”.
Regarding `CCc1c(C#N)c(SC(C(N)=O)c2ccccc2)nc(N2CCC(N)CC2)c1C#N` (stereo not drawn) [GSK3685032], in data set [1], the “effects on DNMT3A, DNMT3B or γH2AX” value is given as “no immediate effects”. Further, the concentration for half-maximal inhibition (IC50) was 640 nM in data set [2] (read-out: median growth IC50 (gIC50), day 6, median of panel); greater than 10000 nM on kinases (n = 369); greater than 10000 nM in data set [11]. Also, at Murine DNMT1 (731–1602), the “covalent binding to DNMT1” value was “noncovalent”. For the same molecule, the “dose giving clear tumor regression” value with SKM-1 xenograft (SKM-1, subcutaneous twice daily) is no less than 30 mg/kg; in the data set on MV4–11 xenograft (MV4–11, subcutaneous twice daily) it was no less than 30 mg/kg. Further, the “animals maintaining tumor volumes ≤200 mm^3 while off drug” value in the data set with SKM-1 xenograft (SKM-1, ≥30 mg kg^−1, 4-week observation after dosing) is recorded as no less than 60%; with MV4–11 xenograft (MV4–11, ≥30 mg kg^−1, 4-week observation after dosing), no less than 60%. The “onset of growth inhibition” value in the data set with MV4–11 cells [3] (AML lines, 6 d time course) was no less than 3 days. Moreover, the “neutrophils, red blood cells, platelets” value in [4] (day 28, 1 or 5 mg kg^−1) is reported as “no statistically significant changes”. Further, in the data set with SKM-1 tumors, the “maximal loss of DNA methylation in tumors” value is on record as 46%. The “reduction in inhibition of H1507Y mutant versus wild-type DNMT1” value in the data set on H1507Y mutant DNMT1 is given as greater than 350 fold. This molecule had a blood half-life in the data set “Mouse pharmacokinetics” greater than 1.8 h. The clearance entry in the data set “Mouse pharmacokinetics” is listed as “low clearance”. Besides, the volume of distribution entry in the data set “Mouse pharmacokinetics” was “moderate volume of distribution”. Moreover, the “additional loss of global DNA methylation versus DAC” value with MV4–11 cells [5] is recorded as 13%. The “maximal response, loss of global DNA methylation” value with MV4–11 cells [5] was found to be 83%. Moreover, in data set [6], the “mice surviving nearly 7 weeks after dosing ended” value was determined as 50%. Moreover, the “survival benefit over vehicle” value in data set [6] is greater than 43 days. The well tolerated dose entry in [10] is “at least 45 mg kg^−1”. The “cellular target engagement (DNMT1 thermal stabilization)” value on DNMT1 in HepG2 cells is recorded as “stabilization of DNMT1”.
With `CCc1c(C#N)c(SCc2ccc(N(C)S(C)(=O)=O)cc2)nc(N(C)CCNC)c1C#N` [GSK3830052], on DNMT1 [12], the concentration for half-maximal inhibition (IC50) worked out at 110 ± 20 nM.
Turning to `O=C(O)C(Cc1c[nH]c2ccccc12)N1C(=O)c2ccccc2C1=O` (stereo not drawn) [RG-108], the IC50 in data set [13] is 12 nM.
In the case of `Nc1ncnc2c1ncn2[C@@H]1O[C@H](CSCC[C@H](N)C(=O)O)[C@@H](O)[C@H]1O` [SAH, S-adenosyl-L-homocysteine, reference compound], the “reduction in inhibition of H1507Y mutant versus wild-type DNMT1” value in the data set with H1507Y mutant DNMT1 is on record as “not observed”.
Consider `Cc1cc(Nc2ccc(NC(=O)c3ccc(Nc4ccnc5ccccc45)cc3)cc2)nc(N)n1` [SGI-1027], for which the cell growth result with MV4–11 cells [3] (MV4–11, day 6) was “inhibited cell growth”. Besides, in the data set with DNMT3A, the “activity against DNMT3A” value is listed as “low μM activity”. Besides, the “activity against DNMT1” value in the data set with DNMT1 [14] is reported as “low μM activity”.

B1: 12-bp hemi-methylated DNA with zebularine (dsDNA)
DNA 1: GAGGCCGCCTGC
DNA 2: GCAGGCGGCCTC
modifications: strand 1 C6 = 5-methylcytosine (M); strand 2 C6 = zebularine (Z, in place of target cytidine)
B1: in the data set with DNMT1 (729-1600), the binding result is recorded as “binds”.
